We go through three molecules from ChEMBL document CHEMBL1671788, “Discovery, synthesis, and structure-activity relationship development of a series of N-(4-acetamido)phenylpicolinamides as positive allosteric modulators of metabotropic glutamate receptor 4 (mGlu(4)) with CNS exposure in rats” (J Med Chem, 2011).

The source made the active and inactive calls. The rule behind the calls is not given here.

The target of series [1] is Metabotropic glutamate receptor 4 (Rattus norvegicus) (UniProt P31423). Nature of the series: Positive allosteric modulation of rat mGluR4 expressed in CHO cells coexpressing Gqi5 assessed as potentiation of glutamate-induced calcium mobilization. It is filed as functional, cell-based. A general note: Calcium flux is commonly read through the fluorescence of an indicator in the cells.

Series [2] can be described thus: AUC in Sprague-Dawley rat plasma at 10 mg/kg, sc. It counts as ADME, organism-based. Details: dose 10 mg/kg, route subcutaneous.
The nature of series [3]: Cmax in Sprague-Dawley rat brain at 10 mg/kg, sc. It counts as ADME, organism-based. Also noted: dose 10 mg/kg, route subcutaneous. Put shortly:
(§1)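 Rats dosed subcutaneously at 10 mg/kg as a 10% tween 80 microsuspension. […] In vivo samples were quantified by LC/MS/MS (ESI, positive-mode MRM) after gradient elution on a C18 column.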

A further series deals with Cytochrome P450 2D6 (Homo sapiens, UniProt P10635). In words: Inhibition of human CYP2D6. Put shortly: (§2)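 Human liver microsomes (final 0.1 mg/mL) in 0.1 M potassium phosphate, pH 7.4, with a probe cocktail: phenacetin 10 µM (1A2), diclofenac 5 µM (2C9), dextromethorphan 5 µM (2D6) and midazolam 2 µM (3A4). Compound at 100 nM–30 µM final, in duplicate, preincubated 15 min at 37 °C. NADPH (1 mM) reaction ran 8 min, was quenched with cold acetonitrile, and read by LC/MS/MS (MRM). IC50 determined.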

The target in the next series is T1, Cytochrome P450 1A2 (Homo sapiens, UniProt P05177).
T1 sequence (P05177 whole entry): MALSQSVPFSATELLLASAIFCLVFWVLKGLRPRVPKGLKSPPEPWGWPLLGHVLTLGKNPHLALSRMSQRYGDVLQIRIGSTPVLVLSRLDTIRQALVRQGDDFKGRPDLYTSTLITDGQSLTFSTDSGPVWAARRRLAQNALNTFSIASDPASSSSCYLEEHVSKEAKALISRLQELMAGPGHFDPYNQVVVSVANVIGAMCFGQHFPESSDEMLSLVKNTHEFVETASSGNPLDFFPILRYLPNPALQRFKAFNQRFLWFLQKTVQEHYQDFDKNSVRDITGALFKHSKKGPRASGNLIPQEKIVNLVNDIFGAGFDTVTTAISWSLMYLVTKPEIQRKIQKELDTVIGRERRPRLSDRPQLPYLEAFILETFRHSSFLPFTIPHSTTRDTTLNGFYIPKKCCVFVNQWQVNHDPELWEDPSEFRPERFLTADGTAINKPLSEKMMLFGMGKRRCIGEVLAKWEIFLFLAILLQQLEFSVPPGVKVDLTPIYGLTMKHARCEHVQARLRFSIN
In words: Inhibition of human CYP1A2. Put shortly:
as §2

For another series, the target named is Cytochrome P450 3A4 (Homo sapiens, UniProt P08684). Nature of the series: Inhibition of human CYP3A4. Put shortly:
as §2

The target in series [4] is Metabotropic glutamate receptor 4 (Rattus norvegicus) (UniProt P31423). In words: Positive allosteric modulation of rat mGluR4 expressed in CHO cells coexpressing Gqi5 assessed as calcium mobilization relative to PHCCC. It counts as functional, cell-based.
Series [5] has as its target T2, Metabotropic glutamate receptor 4 (Homo sapiens, UniProt Q14833). In words: Positive allosteric modulation of human mGluR4 expressed in CHO cells coexpressing Gqi5 assessed as calcium mobilization relative to PHCCC. It counts as functional, cell-based. Put shortly:
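CHO cells stably expressing human mGlu4 with Gqi5 were plated at 30,000 cells/well and grown overnight. Cells were loaded with 1 µM Fluo-4 AM for 45 min at 37 °C in HBSS/HEPES/2.5 mM probenecid buffer. […] Ca2+ fluorescence was read (ex 470, em 540 nm). Curves were fitted with a four-parameter logistic; ≥3 independent runs in triplicate.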

Series [6] can be described thus: in vivo. The note with it: Sprague-Dawley, rat, sc, 10 mg/kg.
A short description of series [7]: Plasma protein binding in Sprague-Dawley rat. The note with it: read-out: PPB. It counts as ADME, cell-free. Put shortly: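 Equilibrium dialysis of compound spiked into rat plasma against 25 mM phosphate buffer, pH 7.4. Dialysis ran 4 h at 37 °C with shaking. Both chambers were matrix-matched, extracted with cold acetonitrile and quantified by LC/MS/MS. Triplicate within one plate.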

Series [8] deals with Metabotropic glutamate receptor 4 (Rattus norvegicus, UniProt P31423). Nature of the series: Positive allosteric modulation of rat mGluR4 expressed in CHO cells coexpressing Gqi5 assessed as calcium mobilization. It counts as functional, cell-based. The note with it: read-out: EC50.
For series [9], the system named is Plasma. In words: Cmax in Sprague-Dawley rat plasma at 10 mg/kg, sc. Particulars: in vivo. Also noted: dose 10 mg/kg, route subcutaneous. It counts as ADME, organism-based. Put shortly:
as §1

For series [10], the system named is Plasma. Nature of the series: AUC in Sprague-Dawley rat brain at 10 mg/kg, sc. It is filed as ADME, organism-based. Also noted: dose 10 mg/kg, route subcutaneous. Particulars: in vivo.
In a further series the target is Cytochrome P450 2C9 (Homo sapiens, UniProt P11712). Nature of the series: Inhibition of human CYP2C9. Put shortly:
as §2

Series [11] addresses T2, Metabotropic glutamate receptor 4. Nature of the series: Positive allosteric modulation of human mGluR4 expressed in CHO cells coexpressing Gqi5 assessed as calcium mobilization. It counts as functional, cell-based. Particulars: read-out: EC50.
The target of series [12] is Metabotropic glutamate receptor 1 (Rattus norvegicus) (UniProt P23385). Nature of the series: Positive allosteric modulation in rat mGluR1 receptor expressed in HEK293 cells assessed as effect on calcium mobilization at 10 uM relative to glutamate.
Series [13] is described as follows: in vivo. The note with it: Sprague-Dawley, rat, brain/plasma, iv, 1 mg/kg.
Series [14] addresses Metabotropic glutamate receptor 5 (Rattus norvegicus) (UniProt P31424). In words: Positive allosteric modulation in rat mGluR5 receptor expressed in HEK293 cells assessed as effect on calcium mobilization at 10 uM relative to glutamate.
Series [15] has as its target Metabotropic glutamate receptor 6 (Rattus norvegicus) (UniProt P35349). In words: Positive allosteric modulation in rat mGluR6 receptor expressed in HEK293 cells assessed as effect on thallium flux at 10 uM relative to glutamate. It is filed as cell-based.
Series [16] concerns the target Metabotropic glutamate receptor 2 (Rattus norvegicus) (UniProt P31421). Nature of the series: Positive allosteric modulation in rat mGluR2 receptor expressed in HEK293 cells assessed as effect on thallium flux at 10 uM relative to glutamate. It counts as cell-based. Put shortly: (§3)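 HEK-293 cells co-expressing the rat receptor and GIRK channels, plated at 15,000 cells/well overnight, then loaded with BTC-AM (1.7 µM) for 1 h at room temperature. Vehicle or compound at 10 µM final was added, and 2.5 min later a full glutamate concentration-response was given in thallium-containing buffer. Thallium flux was read by fluorescence and the leftward or rightward shift of the glutamate curve recorded.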

The target in series [17] is Metabotropic glutamate receptor 3 (Rattus norvegicus) (UniProt P31422). In words: Positive allosteric modulation in rat mGluR3 receptor expressed in HEK293 cells assessed as effect on thallium flux at 10 uM relative to glutamate. It counts as cell-based. Put shortly: as §3

The AUC(0-t) is exposure summed from dosing to a finite time, without extrapolation to infinity. Higher therefore signals more exposure. What is called Cmax is the peak of the concentration-time curve. Usually Tmax stands for the time from dosing to the highest level. By EC50 is commonly meant the concentration giving half of the maximal effect. What is called Kp is tissue or fluid exposure divided by exposure in the circulation.

Chain of Metabotropic glutamate receptor 4 (Rattus norvegicus) (P31423 whole entry): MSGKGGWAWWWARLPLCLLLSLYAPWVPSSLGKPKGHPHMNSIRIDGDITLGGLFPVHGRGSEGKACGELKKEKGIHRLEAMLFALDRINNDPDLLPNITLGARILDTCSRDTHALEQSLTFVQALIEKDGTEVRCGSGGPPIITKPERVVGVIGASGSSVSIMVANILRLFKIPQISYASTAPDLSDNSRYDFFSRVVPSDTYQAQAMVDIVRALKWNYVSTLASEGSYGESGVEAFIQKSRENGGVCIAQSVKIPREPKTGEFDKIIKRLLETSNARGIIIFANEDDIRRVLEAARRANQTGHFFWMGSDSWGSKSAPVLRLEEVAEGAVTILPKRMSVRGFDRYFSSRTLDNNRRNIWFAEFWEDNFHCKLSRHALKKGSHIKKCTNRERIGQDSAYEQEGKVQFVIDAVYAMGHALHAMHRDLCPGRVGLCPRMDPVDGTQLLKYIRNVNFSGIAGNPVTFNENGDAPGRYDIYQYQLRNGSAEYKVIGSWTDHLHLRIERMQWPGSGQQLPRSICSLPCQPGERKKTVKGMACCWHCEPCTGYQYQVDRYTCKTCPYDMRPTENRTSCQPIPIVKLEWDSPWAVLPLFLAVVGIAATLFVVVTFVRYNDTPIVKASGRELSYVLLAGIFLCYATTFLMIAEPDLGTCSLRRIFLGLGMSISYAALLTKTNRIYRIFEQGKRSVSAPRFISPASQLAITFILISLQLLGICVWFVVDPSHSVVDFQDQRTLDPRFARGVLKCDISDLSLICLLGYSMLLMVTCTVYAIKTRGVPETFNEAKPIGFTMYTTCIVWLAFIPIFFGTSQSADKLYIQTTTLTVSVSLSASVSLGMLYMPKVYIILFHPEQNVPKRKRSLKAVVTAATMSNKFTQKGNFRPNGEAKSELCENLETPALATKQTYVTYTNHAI
Chain of Cytochrome P450 2C9 (P11712 whole entry): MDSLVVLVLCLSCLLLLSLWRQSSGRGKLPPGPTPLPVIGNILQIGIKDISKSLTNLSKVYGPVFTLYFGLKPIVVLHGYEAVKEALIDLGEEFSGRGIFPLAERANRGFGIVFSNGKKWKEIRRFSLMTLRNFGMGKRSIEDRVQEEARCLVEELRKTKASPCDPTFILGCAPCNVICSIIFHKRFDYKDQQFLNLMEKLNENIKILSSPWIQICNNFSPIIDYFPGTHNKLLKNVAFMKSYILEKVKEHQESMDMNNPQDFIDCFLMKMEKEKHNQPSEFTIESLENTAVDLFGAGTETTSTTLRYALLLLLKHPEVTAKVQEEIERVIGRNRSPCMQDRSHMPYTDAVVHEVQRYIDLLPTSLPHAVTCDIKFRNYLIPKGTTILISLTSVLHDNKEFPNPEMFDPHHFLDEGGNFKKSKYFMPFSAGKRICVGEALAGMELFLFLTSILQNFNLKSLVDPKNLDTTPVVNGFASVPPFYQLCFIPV
Chain of Cytochrome P450 2D6 (P10635 whole entry): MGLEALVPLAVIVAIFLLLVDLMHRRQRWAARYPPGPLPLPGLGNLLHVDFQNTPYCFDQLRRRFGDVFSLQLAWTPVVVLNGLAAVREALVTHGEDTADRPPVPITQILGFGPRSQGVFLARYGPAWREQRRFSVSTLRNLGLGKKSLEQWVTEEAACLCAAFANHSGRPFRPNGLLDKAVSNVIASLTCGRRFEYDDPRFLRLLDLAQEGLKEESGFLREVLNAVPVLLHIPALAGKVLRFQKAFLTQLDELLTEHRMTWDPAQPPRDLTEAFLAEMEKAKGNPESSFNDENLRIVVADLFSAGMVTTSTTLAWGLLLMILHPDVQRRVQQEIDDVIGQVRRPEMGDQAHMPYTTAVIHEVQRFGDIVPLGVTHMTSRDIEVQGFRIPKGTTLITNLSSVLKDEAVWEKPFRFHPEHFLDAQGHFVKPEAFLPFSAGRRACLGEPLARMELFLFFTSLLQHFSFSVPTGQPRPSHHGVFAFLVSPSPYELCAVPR
Chain of Cytochrome P450 3A4 (P08684 whole entry): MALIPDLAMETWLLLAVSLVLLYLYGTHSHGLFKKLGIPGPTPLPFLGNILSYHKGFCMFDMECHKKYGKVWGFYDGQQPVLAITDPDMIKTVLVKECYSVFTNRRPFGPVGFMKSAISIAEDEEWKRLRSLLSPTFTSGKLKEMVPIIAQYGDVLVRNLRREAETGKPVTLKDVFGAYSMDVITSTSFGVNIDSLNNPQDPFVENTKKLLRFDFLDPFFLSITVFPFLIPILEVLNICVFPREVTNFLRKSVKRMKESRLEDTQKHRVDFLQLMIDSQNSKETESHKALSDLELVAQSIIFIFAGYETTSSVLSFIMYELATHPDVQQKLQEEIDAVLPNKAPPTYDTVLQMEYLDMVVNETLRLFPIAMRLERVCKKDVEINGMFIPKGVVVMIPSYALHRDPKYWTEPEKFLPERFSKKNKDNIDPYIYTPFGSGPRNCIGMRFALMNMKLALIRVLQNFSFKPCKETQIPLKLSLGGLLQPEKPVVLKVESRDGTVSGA
T2 sequence (Q14833 whole entry): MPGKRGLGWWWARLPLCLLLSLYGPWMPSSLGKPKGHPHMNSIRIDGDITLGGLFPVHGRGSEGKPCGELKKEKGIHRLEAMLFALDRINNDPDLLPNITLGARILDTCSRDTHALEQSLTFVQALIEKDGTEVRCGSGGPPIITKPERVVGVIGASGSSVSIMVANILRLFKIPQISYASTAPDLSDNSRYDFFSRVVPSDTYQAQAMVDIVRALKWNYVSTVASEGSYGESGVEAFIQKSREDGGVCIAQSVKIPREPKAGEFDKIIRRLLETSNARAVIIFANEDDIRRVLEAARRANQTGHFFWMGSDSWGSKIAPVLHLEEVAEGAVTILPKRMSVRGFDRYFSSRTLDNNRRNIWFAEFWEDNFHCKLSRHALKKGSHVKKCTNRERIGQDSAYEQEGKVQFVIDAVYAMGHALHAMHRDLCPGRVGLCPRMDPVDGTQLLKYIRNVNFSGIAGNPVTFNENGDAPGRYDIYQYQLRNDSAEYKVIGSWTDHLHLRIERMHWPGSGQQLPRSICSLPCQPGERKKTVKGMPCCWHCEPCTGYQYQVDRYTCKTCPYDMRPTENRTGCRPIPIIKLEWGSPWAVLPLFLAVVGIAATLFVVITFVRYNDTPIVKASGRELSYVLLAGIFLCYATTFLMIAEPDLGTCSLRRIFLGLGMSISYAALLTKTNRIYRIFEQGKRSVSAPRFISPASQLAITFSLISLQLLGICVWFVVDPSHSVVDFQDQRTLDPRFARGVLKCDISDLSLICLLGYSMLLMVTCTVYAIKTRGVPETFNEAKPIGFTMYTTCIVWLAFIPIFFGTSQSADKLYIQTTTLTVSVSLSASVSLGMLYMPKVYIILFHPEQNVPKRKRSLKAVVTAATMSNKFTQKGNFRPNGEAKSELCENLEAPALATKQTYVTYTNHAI
Chain of Metabotropic glutamate receptor 4 (Rattus norvegicus, UniProt P31423) (P31423 whole entry): as the sequence (P31423 whole entry) above
Chain of Metabotropic glutamate receptor 1 (Rattus norvegicus) (P23385 19-1199 limits assumed): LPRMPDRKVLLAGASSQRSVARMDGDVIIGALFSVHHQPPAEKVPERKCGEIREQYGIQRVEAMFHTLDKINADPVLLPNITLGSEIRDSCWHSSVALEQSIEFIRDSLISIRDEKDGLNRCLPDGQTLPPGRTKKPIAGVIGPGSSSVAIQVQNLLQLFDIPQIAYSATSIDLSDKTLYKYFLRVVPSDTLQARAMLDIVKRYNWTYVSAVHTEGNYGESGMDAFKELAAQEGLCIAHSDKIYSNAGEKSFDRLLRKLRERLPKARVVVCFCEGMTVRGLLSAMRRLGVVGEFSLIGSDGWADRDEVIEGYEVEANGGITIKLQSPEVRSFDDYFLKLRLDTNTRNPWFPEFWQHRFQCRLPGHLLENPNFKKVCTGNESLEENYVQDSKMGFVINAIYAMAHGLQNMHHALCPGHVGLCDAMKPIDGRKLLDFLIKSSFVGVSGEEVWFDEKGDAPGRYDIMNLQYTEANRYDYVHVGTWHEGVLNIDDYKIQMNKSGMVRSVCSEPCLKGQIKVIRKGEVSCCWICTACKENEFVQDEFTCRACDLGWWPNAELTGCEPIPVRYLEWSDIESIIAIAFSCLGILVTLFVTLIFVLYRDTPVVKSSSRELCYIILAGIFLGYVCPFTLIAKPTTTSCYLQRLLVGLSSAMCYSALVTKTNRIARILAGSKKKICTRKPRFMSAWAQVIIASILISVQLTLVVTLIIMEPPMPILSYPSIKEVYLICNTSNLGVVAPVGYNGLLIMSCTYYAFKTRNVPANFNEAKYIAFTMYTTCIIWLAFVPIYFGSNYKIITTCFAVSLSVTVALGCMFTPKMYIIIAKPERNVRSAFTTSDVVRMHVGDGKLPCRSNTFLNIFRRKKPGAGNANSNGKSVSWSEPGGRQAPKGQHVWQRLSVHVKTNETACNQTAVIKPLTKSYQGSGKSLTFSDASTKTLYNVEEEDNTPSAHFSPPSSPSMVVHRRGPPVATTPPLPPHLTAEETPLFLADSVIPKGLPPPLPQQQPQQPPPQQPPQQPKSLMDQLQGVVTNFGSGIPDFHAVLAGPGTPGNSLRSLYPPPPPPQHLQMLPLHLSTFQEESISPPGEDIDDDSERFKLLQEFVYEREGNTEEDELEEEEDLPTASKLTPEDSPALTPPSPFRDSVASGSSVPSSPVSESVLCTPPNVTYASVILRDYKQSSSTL

Take `Cc1ccccc1C(=O)Nc1ccc(NC(=O)c2ccccn2)cc1Cl`: in [1], the fold change (FC) came to 9.6. This molecule yielded an AUC(0-t) in [2] of 766 ng·h/mL. The figures for the Cmax (in series [3]; in the series on Plasma [9]) were 59.4 ng/g and 219.2 ng/mL, respectively. In addition, the INH at Cytochrome P450 2D6 was 12 µM; at Cytochrome P450 1A2, more than 10 µM; on Cytochrome P450 3A4 it was more than 30 µM; at Cytochrome P450 2C9, 14.1 µM. Moreover, the Activity in series [4] came out at 123%; in series [5], 72.5%. The Tmax in the series “in vivo [6]” was 30 min. In addition, the fraction unbound in series [7] is less than 0.005. Moreover, the EC50 is 915 nM in series [8] and 958 nM in [11]. This molecule also showed an AUC with Plasma [10] of 155.4 ng·h/g.
`O=C(Nc1ccc(NC(=O)c2ccccc2Cl)c(Cl)c1)c1ccccn1` showed an area under the curve AUC(0-t) in series [2] of 658 ng·h/mL. Moreover, the Cmax in [3] came out at 163 ng/g; in the series with Plasma [9], 198.1 ng/mL. Besides, the INH at Cytochrome P450 2D6 was 13.1 µM; at Cytochrome P450 1A2, more than 30 µM; on Cytochrome P450 3A4, more than 30 µM; on Cytochrome P450 2C9, 11.8 µM. Besides, the outcome in series [12], in [14], in series [15], in series [16] and in [17] was inactive. The Kp in “in vivo [13]” amounted to 1.04. For the same molecule, the values for the Activity in [4] and in series [5] were 128% and 77.9%, respectively. In addition, the Tmax in “in vivo [6]” was determined as 30 min. Besides, the fraction unbound in series [7] was less than 0.005. Further, the EC50 in [8] was found to be 570 nM. Moreover, in the series with Plasma [10], the AUC amounted to 681 ng·h/g.
Regarding `COc1cc(NC(=O)c2ccccn2)ccc1NC(=O)c1ccccc1Cl`, the fold change (FC) in series [1] came to 72. The AUC(0-t) in series [2] came to 938 ng·h/mL. Also, the Cmax in series [3] came to 69.1 ng/g; in the series on Plasma [9], 265 ng/mL. For the same molecule, the INH on Cytochrome P450 2D6 was 12.8 µM; at Cytochrome P450 1A2, more than 30 µM; on Cytochrome P450 3A4, more than 30 µM; at Cytochrome P450 2C9 it was 14.3 µM. Moreover, the Activity in series [4] was determined as 147%; in [5], 79.4%. The Tmax in “in vivo [6]” was found to be 60 min. Further, the fraction unbound in series [7] is less than 0.005. In addition, the AUC in the series on Plasma [10] worked out at 312 ng·h/g.
